Source: ChEMBL document CHEMBL1148648, “Novel 1,3-disubstituted 8-(1-benzyl-1H-pyrazol-4-yl) xanthines: high affinity and selective A2B adenosine receptor antagonists” (J Med Chem, 2006)

Legend:
Adenosine receptor A3 = biological target: T1, Adenosine receptor A3 (Homo sapiens, UniProt P0DMS8); assay: Displacement of [125I]AB-MECA from human adenosine A3 receptor expressed in CHO cells; format: cell-based
T1 sequence (P0DMS8 whole entry): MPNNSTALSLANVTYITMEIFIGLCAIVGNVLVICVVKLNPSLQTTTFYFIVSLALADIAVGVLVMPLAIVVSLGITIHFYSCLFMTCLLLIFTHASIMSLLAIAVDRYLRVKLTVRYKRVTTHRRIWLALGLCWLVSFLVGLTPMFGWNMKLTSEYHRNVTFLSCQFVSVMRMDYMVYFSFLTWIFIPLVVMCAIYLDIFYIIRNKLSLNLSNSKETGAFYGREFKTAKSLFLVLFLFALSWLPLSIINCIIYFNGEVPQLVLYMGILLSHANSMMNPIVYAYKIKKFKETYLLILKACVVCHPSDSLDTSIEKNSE
Summary of the method: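 Membranes from CHO cells stably expressing human A3 receptor, prepared like the A2B membranes. Incubated 90 min at 25 °C with gentle agitation, then filtered and washed 4× in ice-cold TM buffer. Nonspecific binding was defined with 1 µM IB-MECA.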

[1] = biological target: Adenosine receptors; A1 & A2b (Homo sapiens) (UniProt P30542+P29275); assay: Selectivity for human adenosine A2b receptor over adenosine A1 receptor; format: protein assay
[2] = biological target: Adenosine A2 receptor (Homo sapiens) (UniProt P29275+P29274); assay: Selectivity for human adenosine A2b receptor over adenosine A2a receptor; format: protein assay
[3] = biological target: Adenosine receptors; A2b & A3 (Homo sapiens) (UniProt P29275+P0DMS8); assay: Selectivity for human adenosine A2b receptor over adenosine A3 receptor; format: protein assay
Adenosine receptor A2b = biological target: T2, Adenosine receptor A2b (Homo sapiens, UniProt P29275); assay: Displacement of [3H]ZM241385 from human adenosine A2b receptor expressed in HEK cells; format: cell-based, HEK293
T2 sequence (P29275 whole entry): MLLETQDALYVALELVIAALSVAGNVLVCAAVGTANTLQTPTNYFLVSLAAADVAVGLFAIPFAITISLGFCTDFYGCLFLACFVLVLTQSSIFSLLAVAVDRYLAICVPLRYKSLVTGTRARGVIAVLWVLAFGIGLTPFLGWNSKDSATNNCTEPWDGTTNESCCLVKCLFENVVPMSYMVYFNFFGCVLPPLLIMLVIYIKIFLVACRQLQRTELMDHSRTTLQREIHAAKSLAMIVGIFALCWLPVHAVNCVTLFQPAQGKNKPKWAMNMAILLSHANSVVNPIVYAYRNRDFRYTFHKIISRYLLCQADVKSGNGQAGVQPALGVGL

Adenosine receptor A2a = Adenosine receptor A2a (Homo sapiens, UniProt P29274); assay: Displacement of [3H]ZM-241385 from human adenosine A2a receptor expressed in HEK cells; format: cell-based, HEK293
Adenosine receptor A1 = biological target: T3, Adenosine receptor A1 (Homo sapiens, UniProt P30542); assay: Displacement of [3H]CPX from human adenosine A1 receptor expressed in CHO cells
T3 sequence (P30542 whole entry): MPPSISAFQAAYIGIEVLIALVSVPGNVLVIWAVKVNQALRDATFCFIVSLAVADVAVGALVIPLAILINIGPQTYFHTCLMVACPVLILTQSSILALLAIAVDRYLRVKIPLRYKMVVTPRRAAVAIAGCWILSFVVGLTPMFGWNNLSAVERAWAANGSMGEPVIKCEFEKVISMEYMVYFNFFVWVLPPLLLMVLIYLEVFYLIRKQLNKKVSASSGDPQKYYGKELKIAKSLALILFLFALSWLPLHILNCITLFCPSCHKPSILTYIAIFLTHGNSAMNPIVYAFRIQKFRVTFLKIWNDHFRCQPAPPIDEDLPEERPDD

Chain of Adenosine receptor A2a (P29274 whole entry): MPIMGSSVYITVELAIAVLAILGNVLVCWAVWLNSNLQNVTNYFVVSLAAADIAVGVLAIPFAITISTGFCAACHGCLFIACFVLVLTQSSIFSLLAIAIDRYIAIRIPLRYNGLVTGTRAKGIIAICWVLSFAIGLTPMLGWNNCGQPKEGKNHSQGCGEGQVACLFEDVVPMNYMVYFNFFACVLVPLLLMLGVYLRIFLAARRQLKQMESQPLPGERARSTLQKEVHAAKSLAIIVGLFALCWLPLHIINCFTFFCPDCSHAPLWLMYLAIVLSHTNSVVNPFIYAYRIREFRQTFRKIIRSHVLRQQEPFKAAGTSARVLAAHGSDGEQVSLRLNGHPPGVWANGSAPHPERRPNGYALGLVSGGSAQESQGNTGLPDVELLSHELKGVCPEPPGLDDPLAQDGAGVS

SMILES | Ki (Adenosine receptor A3) [nM] | Ratio Ki [1] | Ratio Ki [2] | Ratio Ki [3] | Ki (Adenosine receptor A2b) [nM] | Ki (Adenosine receptor A2a) [nM] | Ki (Adenosine receptor A1) [nM]
CCCn1c(=O)c2nc(-c3cn[nH]c3)[nH]c2n(CCC)c1=O | – | 2 | 23 | 2 | – | – | –
Cn1c(=O)c2nc(-c3cnn(Cc4cccc(C(F)(F)F)c4)c3)[nH]c2n(C)c1=O | 1000 | 990 | 690 | 1000 | 1 | 690 | 990
CCCn1c(=O)c2[nH]c(-c3cnn(Cc4cccc(C(F)(F)F)c4)c3)nc2n(CCC)c1=O | 150 | 12 | 27 | 10 | 14 | 400 | 170
CCCn1c(=O)c2[nH]c(-c3cn[nH]c3)nc2n(CCC)c1=O | 23 | – | – | – | 9 | 230 | 20
CCCn1c(=O)c2[nH]c(-c3cc(NC(=O)Cc4ccc(OC)c(OC)c4)nn3C)nc2n(CCC)c1=O | > 1000 | – | – | – | – | > 1000 | > 1000

The remaining molecules from weak to strong by Ki (Adenosine receptor A2a), led by results:

Ki (Adenosine receptor A3) [nM] | Ratio Ki [1] | Ratio Ki [2] | Ratio Ki [3] | Ki (Adenosine receptor A2b) [nM] | Ki (Adenosine receptor A2a) [nM] | Ki (Adenosine receptor A1) [nM] | SMILES
2800 | 54 | 63 | 129 | 22 | 1400 | 1200 | CCCn1c(=O)c2nc(-c3cnn(Cc4cc(C(F)(F)F)ccc4Cl)c3)[nH]c2n(CCC)c1=O
– | 9 | 13 | – | 58 | 870 | 530 | CCCn1c(=O)c2nc(-c3cnn(Cc4cccc(Cl)c4F)c3)[nH]c2n(CCC)c1=O
– | 44 | 34 | – | 13 | 450 | 570 | CCn1c(=O)c2nc(-c3cnn(Cc4cccc(C(F)(F)F)c4)c3)[nH]c2n(CC)c1=O
170 | 7 | 26 | 15 | 11 | 290 | 76 | CCCn1c(=O)c2[nH]c(-c3cnn(Cc4ccccc4)c3)nc2n(CCC)c1=O
– | 7 | 8 | – | 35 | 280 | 170 | CCCn1c(=O)c2nc(-c3cnn(Cc4ccc(F)c(F)c4)c3)[nH]c2n(CCC)c1=O
56 | 13 | 18 | 4 | 14 | 230 | 170 | CCCn1c(=O)c2[nH]c(-c3cnn(Cc4cccc(F)c4)c3)nc2n(CCC)c1=O
– | 0.5 | 4 | – | 18 | 88 | 7 | CCCn1c(=O)c2nc(-c3cnn(Cc4ccc(Cl)cc4)c3)[nH]c2n(CCC)c1=O
